In the library only some 3.8% were active in any assay of this set; here they are far more common.
KCNQ1 block – blocks the human KCNQ1 potassium channel; P51787; CHO-K1 KCNQ1, FluxOR thallium flux fluorescence; active compounds read high; B-score at 10 µM; 1.3% of 310,000 active;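 active means compounds whose thallium flux B-score, printed positive for inhibition, exceeds three library SD while starting fluorescence stays within three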;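 further: channel opened by potassium depolarization with thallium stimulus after 20 min compound exposure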
KCNQ1 pot – potentiators or activators of human KCNQ1 potassium channel. P51787. CHO-K1 KCNQ1, thallium flux FluxOR fluorescence; active compounds read high. B-score at 10 µM. 0.35% of 310,000 active. AID 2648;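 active means fluorescence ratio B-score, a plate-corrected score, at least three library SD, with initial intensity B-score within 5 SD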
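Medium – assay buffer, equal DMSO in all wells · Material – CHO-K1 cell line with stable KCNQ1 potassium channel expression · Signal – kinetic FluxOR thallium fluorescence, 10-s 1-Hz baseline, 110-s post-stimulus read · Compound – single concentration per compound, DMSO matched to controls · Schedule – 37 °C overnight plating, 90-min dark dye load, 20-min compound pretreatment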
Kir21 inh – blocks the mouse Kir2.1 inward-rectifier potassium channel | HEK293-Kir2.1, FluxOR thallium flux fluorescence; active compounds read low | B-score at 10 µM | 0.85% of 310,000 active | AID 1672;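 active means fluorescence ratio B-score at or below minus 3 SD of library scores, with starting-brightness B-score within 2 SD, cut at about -4.2 in these data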;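 further: channel flux triggered by added potassium and thallium sulfate stimulus; B-score of peak minus minimum fluorescence over baseline after thallium stimulus; more negative B-score means stronger Kir2.1 block with less thallium influx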
Target sequence (P35561 whole entry, looked up): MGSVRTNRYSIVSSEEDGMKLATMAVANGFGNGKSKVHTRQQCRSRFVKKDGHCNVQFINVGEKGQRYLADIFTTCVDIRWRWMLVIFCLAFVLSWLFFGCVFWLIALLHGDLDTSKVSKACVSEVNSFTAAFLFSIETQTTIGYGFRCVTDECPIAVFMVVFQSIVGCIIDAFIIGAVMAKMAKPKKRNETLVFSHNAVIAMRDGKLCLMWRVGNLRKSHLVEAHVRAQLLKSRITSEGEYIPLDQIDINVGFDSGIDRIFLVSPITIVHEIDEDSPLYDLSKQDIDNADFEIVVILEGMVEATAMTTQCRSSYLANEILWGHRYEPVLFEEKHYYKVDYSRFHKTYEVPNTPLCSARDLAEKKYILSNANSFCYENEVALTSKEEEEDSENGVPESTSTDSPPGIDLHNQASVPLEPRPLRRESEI
KCNK9 inh – human KCNK9 channel inhibition; Q9NPC2; HEK293 KCNK9, FluxOR thallium flux fluorescence; active compounds read low; B-score at 10 µM; 1.2% of 310,000 active; AID 488922;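 active means ratio B-score over 3 SD below the library mean, with starting fluorescence within 5 SD of its mean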;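 further: negative B-score means less thallium flux so channel inhibition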
hERG protect – shields human hERG channel from block by proarrhythmic agents; Q12809; CHO-hERG, FluxOR thallium flux, dofetilide IC70 present; activation (rescue from dofetilide block), less the hit threshold, % at 10 µM; 0.51% of 310,000 active;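 active means activation above the mean of controls blocked by dofetilide plus 5 SD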;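 further: thallium influx through hERG after potassium depolarization seen as dye fluorescence rise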
KCNK3 block – human KCNK3 channel inhibition, primary screen; CHO-KCNK3 thallium flux, FluxOR fluorescence; active compounds read low; 0.84% of 340,000 active; B-score at 10 µM;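 active means B-score under library mean minus 4 SD, starting fluorescence ratio at most library mean plus 5 SD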;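 further: more negative B-score means stronger inhibition of thallium flux through KCNK3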
The depositor's hits bear a star.

What do the screens show for `CCOC(=O)c1c(-n2c(C)cc(/C=C3/C(=O)NC(=O)N(CC)C3=O)c2C)sc2c1CCCC2`?
KCNQ1 block: inactive; KCNQ1 pot: inactive; Kir21 inh: -0.58; KCNK9 inh: inactive; hERG protect: -2; KCNK3 block: inactive

How did Cc1ccc(C2C(=O)NC(=O)NC2=O)cc1 do in these assays?
KCNQ1 block: inactive; KCNQ1 pot: inactive; Kir21 inh: 0; KCNK9 inh: inactive; hERG protect: -6; KCNK3 block: inactive

Results for CC(C)C(=O)c1cn(Cc2ccc(C#N)cc2)c2ccccc12 ?
KCNQ1 block: inactive; KCNQ1 pot: inactive; Kir21 inh: 1.3; KCNK9 inh: -6.9*; hERG protect: -6; KCNK3 block: inactive

Results for COc1cccc(-n2c(/C=C/c3ccc(O)c(O)c3)nc3ccccc3c2=O)c1 ?
KCNQ1 block: 6*; KCNQ1 pot: inactive; Kir21 inh: -1.9; KCNK9 inh: inactive; hERG protect: -28; KCNK3 block: inactive

What do the screens show for `CC(C)OP(=O)(OC(C)C)C(O)c1ccccc1F` (configuration not stated)?
KCNQ1 block: inactive; KCNQ1 pot: inactive; Kir21 inh: 0.91; KCNK9 inh: inactive; hERG protect: -3; KCNK3 block: inactive

What do the screens show for `O=c1c(C=NCCN2CCNCC2)c(O)n(C2CCCCC2)c(=O)n1C1CCCCC1`?
KCNQ1 block: inactive; KCNQ1 pot: 11*; Kir21 inh: -2.9; KCNK9 inh: inactive; hERG protect: -10; KCNK3 block: inactive

How did Cc1noc(C)c1CSCC(=O)Nc1ccc(C#N)c(Cl)c1 do in these assays?
KCNK3 block: inactive

Results for O=C(COC(=O)c1cccc(O)c1)Nc1ccc(Cl)cc1C(=O)c1ccccc1 ?
KCNQ1 block: inactive; KCNQ1 pot: inactive; Kir21 inh: -1.6; KCNK9 inh: inactive; hERG protect: -13; KCNK3 block: inactive

What do the screens show for `COc1ccc(-n2c(O)c(C=NCCN3CCN(C(C)=O)CC3)c(=O)[nH]c2=S)cc1`?
KCNQ1 block: inactive; KCNQ1 pot: inactive; Kir21 inh: -0.08; KCNK9 inh: inactive; hERG protect: -5; KCNK3 block: inactive

Results for N#CC1c2ccccc2-n2nncc2CN1S(=O)(=O)c1ccc(Cl)cc1 (configuration not stated) ?
KCNK3 block: inactive

Results for C[C@@H]1C[C@H]2OC(=O)C3(CO3)[C@H]2[C@H](O)[C@]2(C)C(=O)C3OC3[C@@H]12 (some centres not stated) ?
KCNQ1 block: inactive; KCNQ1 pot: inactive; Kir21 inh: -0.07; KCNK9 inh: inactive; hERG protect: -3

What do the screens show for `CCC1C(c2ccccc2)NC(c2ccccc2)CC1(O)c1ccc(F)cc1` (configuration not stated)?
KCNQ1 block: inactive; KCNQ1 pot: inactive; Kir21 inh: -4.5*; KCNK9 inh: inactive; hERG protect: -19; KCNK3 block: inactive

How did COc1ccc(C(=O)O/N=C(/C(N)=O)P(=O)(OC(C)C)OC(C)C)cc1 do in these assays?
KCNQ1 block: inactive; KCNQ1 pot: inactive; Kir21 inh: -4.6*; KCNK9 inh: inactive; hERG protect: 3; KCNK3 block: inactive

How did CCC(=NCc1cc(OC)cc(OC)c1)c1c(O)n(C2CCCCC2)c(=O)[nH]c1=O do in these assays?
KCNQ1 block: inactive; KCNQ1 pot: inactive; Kir21 inh: -1.6; KCNK9 inh: inactive; hERG protect: -11; KCNK3 block: inactive

Results for CC(C)(C)C(=O)Nc1ccc(S(=O)(=O)N2CC3CC(C2)c2cccc(=O)n2C3)cc1 (configuration not stated) ?
KCNQ1 block: inactive; KCNQ1 pot: inactive; Kir21 inh: 0.02; KCNK9 inh: inactive; hERG protect: -3; KCNK3 block: inactive

What do the screens show for `C[C@]12CC[C@H](O)CC1C(=O)CC1C2CC[C@@]2(C)C1CC[C@@H]2O` (some centres not stated)?
KCNK3 block: inactive

Results for O=C1NC(=O)N(c2ccc3c(c2)OCO3)C(=O)/C1=C\c1ccc(-c2ccccc2C(=O)O)o1 ?
KCNQ1 block: inactive; KCNQ1 pot: inactive; Kir21 inh: -0.18; KCNK9 inh: inactive; hERG protect: -2; KCNK3 block: inactive

How did COc1ccc(CNCCc2ccccc2F)c(OC)c1C do in these assays?
KCNQ1 block: inactive; KCNQ1 pot: inactive; Kir21 inh: -5.5*; KCNK9 inh: inactive; hERG protect: -5; KCNK3 block: inactive

What do the screens show for `c1ccc2c(CNC3CCCCC3)c[nH]c2c1`?
KCNQ1 block: inactive; KCNQ1 pot: inactive; Kir21 inh: 0.01; KCNK9 inh: -7.1*; hERG protect: -8

Results for CCOc1ccccc1CNCCc1ccc2c(c1)OCO2 ?
KCNQ1 block: inactive; KCNQ1 pot: inactive; Kir21 inh: -3.1; KCNK9 inh: inactive; hERG protect: -8; KCNK3 block: inactive

Results for COc1c(C=C2C(=O)NC(=O)NC2=O)c(CCN(C)C(=O)c2ccccc2)cc2c1OCO2 ?
KCNQ1 block: inactive; KCNQ1 pot: inactive; Kir21 inh: -4.5*; KCNK9 inh: inactive; hERG protect: -9; KCNK3 block: inactive

Results for COC(=O)C1=C(c2ccc(-c3ccccc3)c(F)c2)C[C@@H]2CC[C@H]1N2C(=O)N1CCOCC1 ?
KCNK3 block: inactive

What do the screens show for `Cc1ccc(N2CCNCC2C)cc1` (configuration not stated)?
KCNK3 block: inactive

What do the screens show for `CC[n+]1c(/C=C/C=C/c2ccc(N(C)C)cc2)sc2ccccc21`?
KCNQ1 block: inactive; KCNQ1 pot: inactive; Kir21 inh: -4; KCNK9 inh: -6.6*; hERG protect: -29; KCNK3 block: -11*

How did O=[N+]([O-])c1ccccc1-c1cc(-c2ccccc2)cc(-c2ccccc2)[n+]1Cc1ccccc1Cl do in these assays?
KCNQ1 block: 8*; KCNQ1 pot: inactive; Kir21 inh: -9.1*; KCNK9 inh: -8*; hERG protect: -30

How did CC1=CC2/C=C(\C)CCC(O)C(O)/C=C/C(=O)C23C(=O)NC(CC(C)C)C3C1C (configuration not stated) do in these assays?
KCNQ1 block: inactive; KCNQ1 pot: 10*; Kir21 inh: -7.1*; KCNK9 inh: inactive; hERG protect: -12; KCNK3 block: inactive

How did Clc1ccc(CNCCc2ccc3c(c2)OCO3)cc1 do in these assays?
KCNQ1 block: inactive; KCNQ1 pot: inactive; Kir21 inh: -8.8*; KCNK9 inh: inactive; hERG protect: -10; KCNK3 block: inactive
